Results taken from article PMC2677757 (Drug metabolism and disposition: the biological fate of …, 2009).
≈ marks a conversion by molar mass, not a printed value. Marks after values point to notes of the source that are not given here.

Experiments:
rSULT1A1 [1] = target: T1, rSULT1A1 (Rattus norvegicus, UniProt P17988); experiment: Reversibility of the effect of GSSG on rSULT1A1 by reduction with DTT; format: biochemical; conditions: 25°C 1 hr pretreatment; 2-naphthol 250 μM, 4′-OH PCB 6 100 μM; mean and SD, n=3
[2] = Solubility of OHPCBs in the SULT assay buffer by light scattering at 400 nm; format: physicochemical
rSULT2A3 = target: T2, rSULT2A3 (Rattus norvegicus, UniProt P22789); experiment: Inhibition of rSULT2A3-catalyzed sulfation of DHEA; format: biochemical; conditions: for Inhibition of rSULT2A3 reached: DHEA as substrate, within solubility limits
T2 sequence (P22789 1-284): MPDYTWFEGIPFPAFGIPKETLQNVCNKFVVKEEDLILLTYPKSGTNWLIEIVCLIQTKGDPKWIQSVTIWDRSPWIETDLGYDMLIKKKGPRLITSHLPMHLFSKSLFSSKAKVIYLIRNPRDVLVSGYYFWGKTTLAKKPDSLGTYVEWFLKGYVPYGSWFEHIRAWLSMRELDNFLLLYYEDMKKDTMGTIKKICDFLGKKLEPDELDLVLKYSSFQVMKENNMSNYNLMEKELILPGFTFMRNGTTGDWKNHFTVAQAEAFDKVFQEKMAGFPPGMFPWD

rSULT1A1 [3] = target: T1, rSULT1A1; experiment: Sulfation of OHPCBs by rSULT1A1 pretreated with GSH or GSSG; format: biochemical; conditions: for Sulfation at varying OHPCB concentrations, rSULT1A1 pretreated with 1 mM GSSG: Fig. 3B; for Substrate inhibition in both reduced and oxidized rSULT1A1-catalyzed reactions: 1 mM GSH or 1 mM GSSG pretreatment; for Sulfation by GSSG-pretreated rSULT1A1 compared with GSH-pretreated enzyme: 1 mM GSSG vs 1 mM GSH, Fig. 3A
How it was run: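 DTT was stripped from purified enzyme by gel filtration at 4°C, leaving less than 0.06 mM. Enzyme was held 1 h at 25°C under argon with 1 mM GSH or GSSG, and GSH was checked by DTNB. Assays used 0.75 μg enzyme, 0.25 M phosphate pH 7.0, 200 μM PAPS and no 2-mercaptoethanol, 6 min at 37°C. Test compound was 100 μM or varied. PAP formation was corrected by a no-compound blank, in duplicate or triplicate.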

hSULT2A1 = conditions: ref Liu et al., 2006; cited from earlier work
rSULT1A1 [4] = target: T1, rSULT1A1; experiment: Inhibition of rSULT1A1-catalyzed sulfation of 2-naphthol; format: biochemical
rSULT1A1 [5] = target: T1, rSULT1A1; experiment: Assay of OHPCBs as potential substrates of rSULT1A1; format: biochemical; conditions: presence of reducing agents; within limits of solubility
How it was run: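 Recombinant rat SULT1A1 was expressed in E. coli at 29°C without IPTG and purified by PAP-agarose affinity with a PAP gradient in DTT-containing buffer. […] Substrate-dependent PAP formation was the read-out.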

[6] = 37 °C, pH 7, aqueous buffer, kinetic from dmso stock
[7] = 37°C, 0.25 M potassium phosphate pH 7.0, […] (v/v) acetone, 7.5 mM 2-mercaptoethanol, light scattering

T1 sequence (P17988 whole entry): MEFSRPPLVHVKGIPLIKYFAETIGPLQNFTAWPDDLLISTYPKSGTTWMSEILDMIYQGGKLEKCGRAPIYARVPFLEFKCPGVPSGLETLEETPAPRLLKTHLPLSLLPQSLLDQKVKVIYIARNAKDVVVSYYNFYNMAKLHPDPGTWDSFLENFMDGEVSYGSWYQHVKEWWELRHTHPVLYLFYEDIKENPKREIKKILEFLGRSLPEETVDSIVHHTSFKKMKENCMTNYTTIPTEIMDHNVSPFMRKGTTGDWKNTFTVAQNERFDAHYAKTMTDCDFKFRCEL

Oc1ccc2ccccc2c1 [2-Naphthol]
Rate of sulfation, rSULT1A1 pretreated with 1 mM GSSG (rSULT1A1 [1]): 50.2±2.1 ^c nmoles of product/mg/min
Rate of sulfation, rSULT1A1 pretreated with 5 mM DTT (rSULT1A1 [1]): 38.3±4.7 nmoles of product/mg/min

Oc1ccc(-c2ccc(Cl)cc2)c(Cl)c1 [4-OH PCB 8, 2,4′-Dichloro-biphenyl-4-ol]
Solubility [2, 6]: ≥ 500 µM
IC50 (rSULT2A3): ~400 µM

Oc1c(Cl)cc(-c2ccccc2)cc1Cl [4-OH PCB 14]
Solubility [2, 7]: ≥1000 µM
Sulfation at varying OHPCB concentrations, rSULT1A1 pretreated with 1 mM GSSG (rSULT1A1 [3]): concentration-dependent sulfation

Oc1c(Cl)cc(-c2ccccc2Cl)cc1Cl [4-OH PCB 34]
Substrate activity for hSULT2A1 (hSULT2A1): good substrates
Solubility [2, 7]: 300 µM (≈ 82.1 µg/mL)

Oc1ccc(-c2ccc(Cl)cc2)cc1 [4′-OH PCB 3]
Solubility [2, 7]: 300 µM (≈ 61.4 µg/mL)

Oc1ccc(-c2ccccc2Cl)cc1Cl [4′-OH PCB 6, 3,2′-Dichloro-biphenyl-4-ol]
Rate of sulfation, rSULT1A1 pretreated with 1 mM GSSG (rSULT1A1 [1]): 37.3±4.0 nmoles of product/mg/min
Solubility [2, 6]: 250 µM (≈ 59.8 µg/mL)
IC50 (rSULT1A1 [4]): 22.7 µM
Inhibition of rSULT2A3 reached (rSULT2A3): less than 50%
Sulfation at varying OHPCB concentrations, rSULT1A1 pretreated with 1 mM GSSG (rSULT1A1 [3]): concentration-dependent sulfation

Oc1ccc(-c2cc(Cl)ccc2Cl)cc1 [4′-OH PCB 9]
Inhibition of hSULT2A1 (hSULT2A1): potent inhibitor
Solubility [2, 7]: 500 µM (≈ 120 µg/mL)
Inhibition of rSULT2A3 reached (rSULT2A3): full inhibition
Substrate inhibition in both reduced and oxidized rSULT1A1-catalyzed reactions (rSULT1A1 [3]): presence of substrate inhibition
Sulfation by GSSG-pretreated rSULT1A1 compared with GSH-pretreated enzyme (rSULT1A1 [3]): only slightly increased

Oc1ccc(-c2ccc(Cl)c(Cl)c2)cc1 [4′-OH PCB 12]
Solubility [2, 7]: ≥500 µM

Oc1ccc(-c2ccc(Cl)cc2Cl)cc1Cl [4′-OH PCB 25]
Solubility [2, 7]: 100 µM (≈ 27.4 µg/mL)

Oc1ccc(-c2ccc(Cl)c(Cl)c2)c(Cl)c1 [4′-OH PCB 33, 2,3′,4′-Trichloro-biphenyl-4-ol]
Solubility [2, 6]: 50 µM (≈ 13.7 µg/mL)
IC50 (rSULT1A1 [4]): 26.2 µM
Inhibition of rSULT2A3 reached (rSULT2A3): less than 50%
Sulfation at varying OHPCB concentrations, rSULT1A1 pretreated with 1 mM GSSG (rSULT1A1 [3]): concentration-dependent sulfation

Oc1ccc(-c2ccc(Cl)c(Cl)c2)cc1Cl [4′-OH PCB 35]
Solubility [2, 7]: 50 µM (≈ 13.7 µg/mL)
Substrate inhibition with rSULT1A1 (rSULT1A1 [5]): did not show substrate inhibition

Oc1ccc(-c2cc(Cl)cc(Cl)c2)cc1Cl [4′-OH PCB 36]
Solubility [2, 7]: 50 µM (≈ 13.7 µg/mL)
Inhibition of rSULT1A1 reached (rSULT1A1 [4]; 2-naphthol as substrate, up to full inhibition or limit of solubility): about 65%

Oc1c(Cl)cc(-c2ccc(Cl)cc2Cl)cc1Cl [4′-OH PCB 68]
Substrate activity for hSULT2A1 (hSULT2A1): good substrates
Solubility [2, 7]: 50 µM (≈ 15.4 µg/mL)

Oc1ccc(Cl)cc1-c1ccc(Cl)c(Cl)c1 [6′-OH PCB 35]
Solubility [2, 7]: 100 µM (≈ 27.4 µg/mL)
Substrate inhibition with rSULT1A1 (rSULT1A1 [5]): did not show substrate inhibition
Substrate inhibition in both reduced and oxidized rSULT1A1-catalyzed reactions (rSULT1A1 [3]): absence of substrate inhibition
Sulfation by GSSG-pretreated rSULT1A1 compared with GSH-pretreated enzyme (rSULT1A1 [3]): only slightly increased
